Experimental data taken from ChEMBL document CHEMBL1649120, “Differential effects of inhibiting chitin and 1,3-{beta}-D-glucan synthesis in ras and calcineurin mutants of Aspergillus fumigatus” (2009).

Tests used:
Format in all cases: functional
Conditions in all cases: read-out: MEC
Aspergillus fumigatus [1] = test: Antifungal activity against Aspergillus fumigatus Af293 assessed as abnormal hyphal growth by CLSI method
How it was run: (§1)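 MEC by CLSI broth microdilution in RPMI 1640. Conidia were incubated with or without drug for 48 h at 37°C, in triplicate.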

Aspergillus fumigatus [2] = test: Antifungal activity against cnaA deficient Aspergillus fumigatus Af293 assessed as abnormal hyphal growth by CLSI method; how it was run: as §1
Aspergillus fumigatus [3] = test: Antifungal activity against Aspergillus fumigatus Af293 expressing cnaA gene assessed as abnormal hyphal growth by CLSI method; how it was run: as §1
Aspergillus fumigatus [4] = test: Antifungal activity against crzA deficient Aspergillus fumigatus Af293 assessed as abnormal hyphal growth by CLSI method; how it was run: as §1
Aspergillus fumigatus [5] = test: Antifungal activity against Aspergillus fumigatus Af293 expressing crzA gene assessed as abnormal hyphal growth by CLSI method; how it was run: as §1
Aspergillus fumigatus [6] = test: Antifungal activity against Aspergillus fumigatus H237 assessed as abnormal hyphal growth by CLSI method; how it was run: as §1
Aspergillus fumigatus [7] = test: Antifungal activity against rasA deficient Aspergillus fumigatus H237 assessed as abnormal hyphal growth by CLSI method; how it was run: as §1
Aspergillus fumigatus [8] = test: Antifungal activity against Aspergillus fumigatus H237 expressing rasA gene assessed as abnormal hyphal growth by CLSI method; how it was run: as §1
Aspergillus fumigatus [9] = test: Antifungal activity against Aspergillus fumigatus H237 expressing dominant-active rasA gene assessed as abnormal hyphal growth by CLSI method; how it was run: as §1

In the case of `C=CC[C@@H]1/C=C(\C)C[C@H](C)C[C@H](OC)[C@H]2O[C@@](O)(C(=O)C(=O)N3CCCC[C@H]3C(=O)O[C@H](/C(C)=C/[C@@H]3CC[C@@H](O)[C@H](OC)C3)[C@H](C)[C@@H](O)CC1=O)[C@H](C)C[C@@H]2OC` [TACROLIMUS ANHYDROUS], the minimal effective concentration (Aspergillus fumigatus [1]) is reported as 0.02 µg/mL, the minimal effective concentration (Aspergillus fumigatus [2]) is reported as over 80 µg/mL and the minimal effective concentration (Aspergillus fumigatus [3]) is reported as 0.02 µg/mL. For the same compound, the minimal effective concentration (Aspergillus fumigatus [4]) was 0.01 µg/mL, the minimal effective concentration (Aspergillus fumigatus [5]) was 0.02 µg/mL and the minimal effective concentration (Aspergillus fumigatus [6]) was 0.02 µg/mL. For the same compound, the minimal effective concentration (Aspergillus fumigatus [7]) was 0.001 µg/mL, the minimal effective concentration (Aspergillus fumigatus [8]) was 0.02 µg/mL and the minimal effective concentration (Aspergillus fumigatus [9]) was 0.01 µg/mL.
